Compounds with a hit are over-represented: about 3.3% of the library has one in this group of screens.
rCAG binder: binders of r(CAG) RNA repeats, primary screen, biochemical, fluorescence. r(CAG) RNA repeat, TO-PRO-1 dye displacement fluorescence. inhibition, % at 3 µM. 370,000 compounds, 1.3% hits. AID 651821, 2012;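 active means inhibition above the plate cutoff, the mean of all test compounds on that plate plus 3 SD, cut at about 35% in these data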;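 further: 0% = DMSO alone and 100% = 100 µM mitoxantrone as full dye displacement; higher means more dye released from RNA so lower well fluorescence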
HTRA1 inhibitor: HTRA1 serine protease inhibitors, primary screen, biochemical, fluorescence polarization, HTS. Q92743. recombinant HTRA1, FP-rhodamine activity-based probe. inhibition, % at 5.96 µM. 340,000 compounds, 0.5% hits. AID 504803, 2011; in the data active means inhibition above about 36%;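 further: 0% = enzyme with DMSO and 100% = wells lacking enzyme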
PRMT1 inh: PRMT1 methyltransferase inhibitors, primary screen, biochemical, fluorescence polarization; Protein arginine N-methyltransferase 1 (Homo sapiens), Q99873; recombinant PRMT1, activity-based probe fluorescence polarization; inhibition, % at 2.79 µM; 370,000 compounds, 1.3% hits; AID 652257, 2013;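 active means inhibition above about 21% made by adding two undisclosed values, limit read from the data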
ABHD4 inh: ABHD4 inhibitors, primary screen, biochemical, fluorescence polarization, mouse; purified mABHD4, FP-Rh probe fluorescence polarization; 370,000 compounds, 0.54% hits; AID 720543, 2013; inhibition, % at 8.92 µM;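 active means inhibition exceeding the mean over every tested compound plus 3 SD, cut at about 30% in these data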;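 further: 0% = plate median of compound wells and 100% = S159A mutant with DMSO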
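Test system: mABHD4 protein; Read-out basis: % inhibition; Incubation: 45 min + 60 min at 25 °C; Repeats: single replicate; Technique: fluorescence polarization with parallel and perpendicular emission, 525/598 nm; Compound: 8.92 µM, single dose; Benchmarks: full inhibition S159A mutant plus DMSO, zero as sample-well median.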
SIAE inh: human SIAE inhibitors, primary screen, biochemical, fluorescence polarization, FP-Rh probe, 1536-well HTS; SIAE FP-Rh probe binding; inhibition, % at 9.66 µM; 370,000 compounds, 0.69% hits;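 active means inhibition above a cutoff: mean of compounds within the control limits plus 3 SD of those, cut at about 17% in these data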;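 further: 0% = plate median of compound wells and 100% = probe without SIAE protein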
Target sequence (Q9HAT2 whole entry, looked up): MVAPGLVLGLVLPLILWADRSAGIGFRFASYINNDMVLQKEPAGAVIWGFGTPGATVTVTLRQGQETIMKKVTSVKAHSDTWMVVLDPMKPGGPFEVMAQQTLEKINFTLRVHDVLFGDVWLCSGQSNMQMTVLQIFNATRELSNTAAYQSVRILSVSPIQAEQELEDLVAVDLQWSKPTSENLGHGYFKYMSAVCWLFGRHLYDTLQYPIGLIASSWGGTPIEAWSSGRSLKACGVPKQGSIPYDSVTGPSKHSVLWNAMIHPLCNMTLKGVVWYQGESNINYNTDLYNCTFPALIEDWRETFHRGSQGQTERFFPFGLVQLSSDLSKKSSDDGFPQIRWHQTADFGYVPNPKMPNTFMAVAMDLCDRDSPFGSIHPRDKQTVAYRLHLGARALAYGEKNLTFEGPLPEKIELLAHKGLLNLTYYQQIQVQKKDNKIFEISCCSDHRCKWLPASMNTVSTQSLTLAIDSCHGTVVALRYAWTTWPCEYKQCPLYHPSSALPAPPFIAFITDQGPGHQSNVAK
rCAG bind conf: small molecules binding CAG repeat RNA – biochemical, fluorescence, confirmation | r(CAG) RNA repeat, TO-PRO-1 dye displacement fluorescence | shares compounds with rCAG binder | inhibition, % at 3 µM | 4,300 compounds, 70% hits | AID 652065, 2013;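 active means inhibition above a per-plate cutoff, the mean inhibition of sample wells plus 3 SD, cut at about 35% in these data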;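 further: loss of TO-PRO-1 fluorescence as compound displaces dye from 1x1 AA loop RNA; 0% = DMSO only wells and 100% = 100 µM mitoxantrone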
DNA CAG counter: displacement of TO-PRO-1 from CAG DNA duplex, counter-screen for rCAG RNA repeat binder project, biochemical, fluorescence, TO-PRO-1 dye, d(CAG) DNA oligo; shares compounds with rCAG binder; d(CAG) DNA oligo TO-PRO-1 dye displacement; inhibition, % at 3 µM; 4,300 compounds, 94% hits; AID 652068, 2013;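 active means inhibition above its plate's cutoff, the mean test-well inhibition plus 3 SD, cut at about 4.8% in these data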;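 further: 0% = DNA dye mix with DMSO and 100% = 100 µM mitoxantrone; hits displace the dye from DNA and so lower well fluorescence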
* hit, by the source's call; . = no result given.

SMILES | rCAG binder | HTRA1 inhibitor | PRMT1 inh | ABHD4 inh | SIAE inh | rCAG bind conf | DNA CAG counter
Cn1nnnc1SCC(=O)Nc1cc(C(C)(C)C)nn1-c1ccccc1 | -3.8 | -1.6 | 0.2 | -1.8 | -1.9 | . | .
COC(=O)c1ccc(CSc2nc3scc(-c4cccs4)c3c(=O)[nH]2)o1 | 34.9* | -49.9 | 5.0 | -14.6 | 12.5 | 32.5 | 14.3*
CCOc1ccccc1NC(=O)Cn1nc(-c2ccco2)ccc1=O | 10.9 | -2.2 | 7.7 | 8.5 | -0.4 | . | .
CCN(CC)S(=O)(=O)c1ccc(/C=C/C(=O)OCC(=O)Nc2cccnc2Cl)cc1 | 2.5 | -0.1 | 3.2 | -3.3 | 1.6 | . | .
CO[C@@H]1[C@H](O)CC[C@]2(O)CN(c3ccccc3)[C@](C)([C@H](O)CC=C(C)C)[C@@H]12 | 5.9 | . | 1.6 | 10.4 | 5.9 | . | .
N#C/C(=N\Nc1ccc(Cl)cc1)C(=O)c1ccccc1 | 58.9* | 8.7 | 0.2 | 1.9 | 3.6 | 58.0* | 14.0*
O=C(c1ccccc1)N1N=C(c2ccccc2O)CC1c1ccccc1 (stereo unspecified) | -2.0 | -3.7 | -5.0 | -9.4 | 4.8 | . | .
Cn1c(=O)cc(OCCCC(=O)Nc2cc(-c3ccncc3)ccn2)c2ccccc21 | . | . | -2.7 | 2.7 | -0.4 | . | .
O=C(O)CN1C(=O)/C(=C\c2cc(Br)ccc2OCc2ccccc2F)SC1=S | 64.8* | -80.3 | 17.6 | -12.4 | -12.6 | 87.2* | 60.6*
Cc1ccc(C2C(C#N)=C(N)Oc3n[nH]c(-c4ccccc4)c32)o1 (stereo unspecified) | 41.5* | 12.6 | 18.8 | 25.9 | 9.0 | 40.3* | 20.2*
Cc1ccc(NS(=O)(=O)c2ccc(Cl)c(C(=O)Nc3ccccc3-c3nc4ccccc4[nH]3)c2)cc1C | 47.0* | -137.1 | -2.7 | -199.2 | -219.1 | 41.7* | 24.5*
O=C(CCCN1C(=O)/C(=C\c2cccs2)SC1=S)Nc1ccc(C(=O)O)cc1 | 39.0* | -7.9 | 3.4 | -8.2 | -9.4 | 29.9 | 7.8*
CC(=O)Oc1cccc(C2C3=C(CC(C)(C)CC3=O)Nc3ccccc3N2C(C)=O)c1 (stereo unspecified) | -5.4 | 2.1 | -4.8 | 4.6 | 1.4 | . | .
COC(=O)C1CN(Cc2cn(Cc3ccccc3)nn2)CCS(=O)(=O)N1Cc1ccc(F)cc1 (stereo unspecified) | 2.1 | . | -1.4 | 5.4 | 0.2 | . | .
CCCCC[C@H]1CN(Cc2ccccc2)C(=O)[C@@H]1CC(=O)NCc1ccc(OC)cc1 | -10.3 | -31.0 | -0.6 | 1.1 | -1.4 | . | .
Cn1c(C(=O)O)c(CC(=O)Nc2ccccc2F)c2ccccc21 | 7.7 | 0.1 | 1.1 | 6.4 | 0.1 | . | .
Cc1cc(/C=C2\SC(=S)NC2=O)c(C)n1-c1ccccc1 | 48.2* | . | -2.7 | 8.2 | -8.1 | 35.8* | 16.4*
C/C(=N\NC(=O)c1ccc(Cl)c(S(=O)(=O)Nc2ccccc2Cl)c1)c1ccncc1 | 50.9* | -27.2 | 0.0 | -15.7 | -20.0 | 40.5* | 10.8*
O=C(O)CCC(=O)N1N=C(c2cccs2)CC1c1cn(-c2ccccc2)nc1-c1ccccc1 (stereo unspecified) | 53.8* | -29.0 | -4.3 | -4.6 | -8.4 | 60.6* | 19.1*
CCOc1ccc(CNc2ccc(N3CCN(Cc4ccccc4)CC3)cc2)cc1 | -6.2 | 24.5 | -0.6 | 14.2 | 6.3 | . | .
Cc1snc(S(=O)(=O)/C(C#N)=N/Nc2ccc(C(F)(F)F)cc2)c1C#N | 68.1* | -17.2 | -2.5 | -13.4 | -5.8 | 77.6* | 34.9*
O=C(O)CCSc1nnc(COc2cccc3ccccc23)n1-c1cccc(Cl)c1 | 44.2* | -11.8 | -1.0 | -16.2 | -9.7 | 44.9* | 11.8*
Cc1ccc(S(=O)(=O)Nc2nc3ccccc3nc2N2CCN(c3ccccc3F)CC2)cc1 | 53.7* | -7.3 | 3.3 | -4.9 | 3.3 | 67.7* | 27.9*
CCCCN1C(=O)C(CC(=O)NCCN2CCOCC2)CC(C(=O)N(C)C)=C1C (stereo unspecified) | 0.3 | 6.6 | -3.8 | -0.2 | -3.4 | . | .
O=c1[nH]c(=S)[nH]c2nc(-c3ccccc3)cnc12 | 1.9 | 1.6 | 12.6 | 8.9 | 3.0 | . | .
SMILES | rCAG binder | HTRA1 inhibitor | PRMT1 inh | ABHD4 inh | SIAE inh | rCAG bind conf | DNA CAG counter
COc1ccc(Br)cc1/C=C(\C(=O)O)c1ccc(S(=O)(=O)N2CCCCC2)s1 | 69.5* | -30.9 | 3.2 | 17.6 | -5.9 | 74.2* | 36.6*
COc1ccc(OC)c(C2NC(=O)NC(C)=C2C(=O)OCc2ccccc2)c1 (stereo unspecified) | -3.8 | 4.0 | 3.4 | -3.6 | -7.1 | . | .
O=S(=O)(Nc1nc2ccccc2nc1N1CCN(c2ccccn2)CC1)c1ccc(Cl)cc1 | 53.8* | -1.2 | 11.4 | 4.0 | 4.7 | 63.8* | 30.7*
COc1ccc(S[C@]2(C(=O)N3CCN(c4ncccn4)CC3)CC(=O)N(c3ccc(OC)cc3)[C@@H]2c2ccc(OC)cc2)cc1 | 14.8 | . | 2.6 | -11.2 | 9.8 | . | .
O=C(N[C@H](C(=O)N1CCC[C@H]1C(=O)NCc1ccccc1)C1CCCCC1)c1ccc(Cl)c(Cl)c1 | 1.2 | . | 0.7 | -2.9 | -4.1 | . | .
Cc1csc(NC(=O)COCC(=O)O)c1-c1nc2ccccc2s1 | 55.5* | . | -5.6 | -2.4 | 2.0 | 43.2* | 9.7*
CCOC(=O)c1ccc(NC(=O)CC2S/C(=N/N=C/c3c[nH]c4ccccc34)NC2=O)cc1 (stereo unspecified) | 78.2* | -5.2 | 2.0 | -21.5 | 6.4 | 84.7* | 47.5*
O=C(CSC(=S)N1CCCC1)N1CCN(S(=O)(=O)c2ccccc2F)CC1 | -2.2 | 7.0 | -2.6 | -5.0 | -0.1 | . | .
C=CCSc1nnc(-c2ccccc2N=Cc2c(C)[nH]n(-c3ccccc3)c2=O)c(=O)[nH]1 | 40.8* | 3.9 | 1.1 | 4.9 | -11.5 | 32.9 | 9.6*
CCc1nnc(NS(=O)(=O)c2ccc(N/C=C\C(=O)c3cccc(OC)c3)cc2)s1 | 49.1* | -23.9 | 0.0 | -1.0 | -9.0 | 62.9* | 28.0*
Cc1ccc(CNC(=O)C2CC(c3ccc([N+](=O)[O-])cc3)=NO2)cc1 (stereo unspecified) | 44.4* | -2.2 | -1.9 | 7.2 | -4.0 | 3.0 | -0.4
CCCCNC(=O)C[C@H]1C[C@@]2(C(=O)OC)C(=C[C@H](C3CCCC3)O[C@@H]2C)N(CCC2=CCCCC2)C1=O | 3.6 | . | -1.0 | -2.7 | 2.6 | . | .
COc1cccc(N2CC(=O)N(NC(=O)CSc3nc(C)cc(C)c3C#N)CC2=O)c1 | -2.5 | 0.4 | -3.0 | 0.6 | -2.0 | . | .
